In data set [1] the target is T1, Lethal(3)malignant brain tumor-like protein 3 (Homo sapiens, UniProt Q96JM7).
T1 sequence (Q96JM7 whole entry): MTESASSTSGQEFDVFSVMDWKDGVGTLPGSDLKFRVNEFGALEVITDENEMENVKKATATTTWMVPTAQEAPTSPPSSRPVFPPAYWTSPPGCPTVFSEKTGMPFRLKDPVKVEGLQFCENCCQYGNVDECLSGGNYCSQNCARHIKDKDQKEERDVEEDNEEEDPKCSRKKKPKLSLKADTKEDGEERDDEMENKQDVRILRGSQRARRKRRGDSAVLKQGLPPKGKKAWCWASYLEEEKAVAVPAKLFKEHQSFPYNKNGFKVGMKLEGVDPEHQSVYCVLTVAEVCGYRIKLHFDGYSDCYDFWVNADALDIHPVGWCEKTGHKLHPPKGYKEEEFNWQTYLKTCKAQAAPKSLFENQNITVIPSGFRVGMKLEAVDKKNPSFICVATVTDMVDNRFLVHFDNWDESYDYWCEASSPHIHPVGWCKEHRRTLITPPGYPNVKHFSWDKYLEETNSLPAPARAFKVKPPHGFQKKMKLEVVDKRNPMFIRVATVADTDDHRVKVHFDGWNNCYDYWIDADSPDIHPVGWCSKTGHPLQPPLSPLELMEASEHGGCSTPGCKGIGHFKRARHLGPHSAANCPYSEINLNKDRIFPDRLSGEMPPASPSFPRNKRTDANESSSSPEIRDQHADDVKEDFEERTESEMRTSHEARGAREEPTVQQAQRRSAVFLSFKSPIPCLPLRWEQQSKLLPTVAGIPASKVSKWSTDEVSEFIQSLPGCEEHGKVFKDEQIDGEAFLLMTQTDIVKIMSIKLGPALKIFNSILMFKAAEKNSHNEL
Kind of data set: Inhibition of GFP-3MBT tagged L3MBTL3 (unknown origin) expressed in HEK293 cells assessed as reduction in recovery of fluorescence intensity measured up to 60 secs by FRAP assay.

Data set [2] addresses Muscarinic acetylcholine receptor M2 (Homo sapiens) (UniProt P08172). The data set can be described thus: Agonist activity at human M2 receptor. The format is functional.
The target of data set [3] is MBT domain-containing protein 1 (Homo sapiens, UniProt Q05BQ5). The data set can be described thus: Inhibition of MBT domain containing MBTD1 (unknown origin) using H4K20me2 peptide by Alpha-Screen methylated histone peptide competition assay. On the technique in general: Bead proximity is the source of the signal in Alpha formats.
Data set [4] addresses T2, Lethal(3)malignant brain tumor-like protein 3 (Homo sapiens) (UniProt Q96JM7).
T2 sequence (whole entry): T1 sequence (Q96JM7 whole entry)
Kind of data set: Binding affinity to GFP-3MBT tagged L3MBTL3 (unknown origin) assessed as protein half life at 1 uM.

Another data set concerns the target PHD finger protein 23 (Homo sapiens, UniProt Q9BUL5). The data set can be described thus: Inhibition of PHD finger domain containing PHF23 (unknown origin) using H4K20me2 peptide by Alpha-Screen methylated histone peptide competition assay.
For data set [5], the target named is Kappa-type opioid receptor (Homo sapiens, UniProt P41145). Kind of data set: Inhibition of KOR (unknown origin) by radioligand binding assay.
Kappa-type opioid receptor, sequence (P41145 whole entry): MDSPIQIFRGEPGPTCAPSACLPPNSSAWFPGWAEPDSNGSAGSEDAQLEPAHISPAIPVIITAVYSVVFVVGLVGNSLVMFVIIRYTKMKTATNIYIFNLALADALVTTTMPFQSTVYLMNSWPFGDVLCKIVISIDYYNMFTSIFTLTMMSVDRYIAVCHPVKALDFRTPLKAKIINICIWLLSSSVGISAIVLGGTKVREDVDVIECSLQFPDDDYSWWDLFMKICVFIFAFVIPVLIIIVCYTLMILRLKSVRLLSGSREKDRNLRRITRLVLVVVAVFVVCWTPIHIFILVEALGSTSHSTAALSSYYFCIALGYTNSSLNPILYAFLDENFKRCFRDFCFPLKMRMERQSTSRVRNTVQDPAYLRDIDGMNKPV
The target in data set [6] is Muscarinic acetylcholine receptor M5 (Homo sapiens, UniProt P08912). The data set can be described thus: Inhibition of M5 receptor (unknown origin) by radioligand binding assay.
Muscarinic acetylcholine receptor M5, sequence (P08912 whole entry): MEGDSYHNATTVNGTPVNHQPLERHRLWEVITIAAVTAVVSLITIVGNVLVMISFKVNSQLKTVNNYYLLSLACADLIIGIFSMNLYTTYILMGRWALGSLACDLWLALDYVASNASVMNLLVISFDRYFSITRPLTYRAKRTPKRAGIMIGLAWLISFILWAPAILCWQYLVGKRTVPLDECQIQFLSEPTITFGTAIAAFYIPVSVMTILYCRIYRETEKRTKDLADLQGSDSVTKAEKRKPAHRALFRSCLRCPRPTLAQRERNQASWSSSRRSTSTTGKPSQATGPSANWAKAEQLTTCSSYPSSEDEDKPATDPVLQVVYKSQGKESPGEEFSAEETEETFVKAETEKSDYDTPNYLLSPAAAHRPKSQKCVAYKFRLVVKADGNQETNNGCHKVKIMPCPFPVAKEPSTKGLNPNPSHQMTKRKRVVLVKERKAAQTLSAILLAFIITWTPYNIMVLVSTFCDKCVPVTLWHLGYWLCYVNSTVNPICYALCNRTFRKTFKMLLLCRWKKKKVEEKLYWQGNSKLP
The target in data set [7] is Receptor-type tyrosine-protein kinase FLT3 (Homo sapiens) (UniProt P36888). The data set can be described thus: Inhibition of FLT3 (unknown origin) at 10 uM relative to control.
Another data set addresses PHD finger protein 20 (Homo sapiens, UniProt Q9BVI0). The data set can be described thus: Binding affinity to PHF20 (unknown origin) by ITC assay. On the technique in general: ITC needs no label: the signal is the heat of the interaction.
Data set [8] concerns the target Muscarinic acetylcholine receptor M2 (Homo sapiens, UniProt P08172). The data set can be described thus: Antagonist activity at human M2 receptor assessed as reduction in acetylcholine-induced response by Schild analysis. The format is functional. The note with it: read-out: pA2 (converted).
In data set [9] the target is Muscarinic acetylcholine receptor M4 (Homo sapiens, UniProt P08173). Kind of data set: Inhibition of M4 receptor (unknown origin) by radioligand binding assay.
Muscarinic acetylcholine receptor M4, sequence (P08173 whole entry): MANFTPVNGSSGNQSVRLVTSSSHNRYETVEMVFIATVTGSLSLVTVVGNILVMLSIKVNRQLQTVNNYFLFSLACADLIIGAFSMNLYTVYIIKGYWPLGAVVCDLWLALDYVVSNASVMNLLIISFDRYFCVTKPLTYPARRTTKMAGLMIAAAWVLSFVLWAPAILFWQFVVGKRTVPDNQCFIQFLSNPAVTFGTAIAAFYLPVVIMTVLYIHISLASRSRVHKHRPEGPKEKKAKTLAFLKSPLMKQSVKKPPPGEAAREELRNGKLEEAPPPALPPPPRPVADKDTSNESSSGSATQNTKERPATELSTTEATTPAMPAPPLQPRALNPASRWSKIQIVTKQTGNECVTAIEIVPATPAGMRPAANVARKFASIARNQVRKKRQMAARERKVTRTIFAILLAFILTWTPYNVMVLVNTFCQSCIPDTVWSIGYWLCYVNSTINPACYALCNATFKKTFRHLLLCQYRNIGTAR
Data set [10] can be described thus: Cytotoxicity in HEK293T/17 cells assessed as effect on cell viability up to 100 uM incubated for 24 hrs by CellTiter-Glo luminescent cell viability assay. The format is toxicity, cell-based. The note with it: human, hek293t/17, 24 h.
Data set [11] concerns the target Sodium-dependent dopamine transporter (Homo sapiens, UniProt Q01959). Kind of data set: Inhibition of DAT (unknown origin) by radioligand binding assay.
For data set [12], the target named is T2, Lethal(3)malignant brain tumor-like protein 3 (Homo sapiens). To be noted: dose 0.05 µM.
For data set [13], the target named is T1, Lethal(3)malignant brain tumor-like protein 3. The data set can be described thus: Binding affinity to GFP-3MBT tagged L3MBTL3 (unknown origin) assessed as diffusion coefficient at 0.5 uM (reference value: 0.1272 um2/s).
The target in data set [14] is Mortality factor 4-like protein 1 (Homo sapiens, UniProt Q9UBU8). Kind of data set: Binding affinity to MRG15 (unknown origin) by ITC assay.
Mortality factor 4-like protein 1, sequence (Q9UBU8 whole entry, the tested form may be a part): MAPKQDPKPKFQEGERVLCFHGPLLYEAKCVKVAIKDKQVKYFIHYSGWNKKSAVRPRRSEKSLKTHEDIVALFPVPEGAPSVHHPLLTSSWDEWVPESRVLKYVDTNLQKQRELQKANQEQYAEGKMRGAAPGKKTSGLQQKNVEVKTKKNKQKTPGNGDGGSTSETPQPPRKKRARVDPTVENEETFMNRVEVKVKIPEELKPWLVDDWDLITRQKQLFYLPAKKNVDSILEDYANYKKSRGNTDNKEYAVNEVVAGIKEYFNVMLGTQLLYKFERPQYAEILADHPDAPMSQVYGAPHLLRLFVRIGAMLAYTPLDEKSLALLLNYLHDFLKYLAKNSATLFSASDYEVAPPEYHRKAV
Data set [15] deals with Scm-like with four MBT domains protein 1 (Homo sapiens, UniProt Q9UHJ3). Kind of data set: Inhibition of MBT domain containing SFMBT (unknown origin) using H4K20me2 peptide by Alpha-Screen methylated histone peptide competition assay.
Scm-like with four MBT domains protein 1, sequence (Q9UHJ3 whole entry, the tested form may be a part): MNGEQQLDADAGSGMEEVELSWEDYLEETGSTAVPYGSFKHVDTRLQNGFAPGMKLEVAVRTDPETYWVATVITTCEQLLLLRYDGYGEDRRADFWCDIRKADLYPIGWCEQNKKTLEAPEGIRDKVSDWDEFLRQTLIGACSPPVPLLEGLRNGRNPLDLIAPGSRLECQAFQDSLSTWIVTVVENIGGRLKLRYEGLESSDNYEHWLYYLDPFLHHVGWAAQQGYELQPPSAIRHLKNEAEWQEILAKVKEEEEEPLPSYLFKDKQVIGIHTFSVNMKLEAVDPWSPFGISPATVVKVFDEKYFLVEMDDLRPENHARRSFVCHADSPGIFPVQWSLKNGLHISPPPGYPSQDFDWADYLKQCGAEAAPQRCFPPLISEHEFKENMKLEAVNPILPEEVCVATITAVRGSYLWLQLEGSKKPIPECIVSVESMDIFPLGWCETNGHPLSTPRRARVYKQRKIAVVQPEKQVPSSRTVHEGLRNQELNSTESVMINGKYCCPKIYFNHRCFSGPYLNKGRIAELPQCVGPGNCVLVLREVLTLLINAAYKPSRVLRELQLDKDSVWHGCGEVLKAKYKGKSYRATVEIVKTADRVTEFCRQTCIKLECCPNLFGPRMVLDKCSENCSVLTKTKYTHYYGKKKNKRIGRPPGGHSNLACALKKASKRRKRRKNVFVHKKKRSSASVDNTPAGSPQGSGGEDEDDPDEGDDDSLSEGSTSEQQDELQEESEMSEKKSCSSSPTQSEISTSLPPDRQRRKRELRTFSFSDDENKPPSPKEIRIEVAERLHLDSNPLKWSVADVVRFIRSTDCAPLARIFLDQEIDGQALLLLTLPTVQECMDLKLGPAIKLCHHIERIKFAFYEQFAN
Data set [16] addresses Alpha-2C adrenergic receptor (Homo sapiens, UniProt P18825). The data set can be described thus: Inhibition of alpha2C receptor (unknown origin) by radioligand binding assay.
Data set [17] can be described thus: Binding affinity to L3MBTL3 F387A mutant (unknown origin) by ITC assay. More on the design: species or system Homo sapiens.
For data set [18], the target named is Lethal(3)malignant brain tumor-like protein 4 (Homo sapiens, UniProt Q8NA19). Kind of data set: Inhibition of MBT domain containing L3MBTL4 (unknown origin) using H4K20me2 peptide by Alpha-Screen methylated histone peptide competition assay.
Data set [19] addresses T2, Lethal(3)malignant brain tumor-like protein 3 (Homo sapiens). The note with it: dose 0.01 µM.
The target in data set [20] is T3, Muscarinic acetylcholine receptor M1 (Homo sapiens, UniProt P11229).
T3 sequence (P11229 whole entry): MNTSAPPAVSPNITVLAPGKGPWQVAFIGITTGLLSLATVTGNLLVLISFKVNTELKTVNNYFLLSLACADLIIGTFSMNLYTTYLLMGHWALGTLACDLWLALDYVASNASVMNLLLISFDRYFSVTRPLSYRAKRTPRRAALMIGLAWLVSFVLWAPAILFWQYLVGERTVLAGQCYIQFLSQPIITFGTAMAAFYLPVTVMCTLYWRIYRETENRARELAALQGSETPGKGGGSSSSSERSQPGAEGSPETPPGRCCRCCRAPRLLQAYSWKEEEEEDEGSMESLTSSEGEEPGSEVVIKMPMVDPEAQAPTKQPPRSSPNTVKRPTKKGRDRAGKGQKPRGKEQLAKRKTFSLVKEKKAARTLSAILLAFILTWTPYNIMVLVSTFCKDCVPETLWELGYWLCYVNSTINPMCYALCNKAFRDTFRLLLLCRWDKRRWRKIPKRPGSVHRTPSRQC
Kind of data set: Inhibition of M1 receptor (unknown origin) by radioligand binding assay. The method, boiled down:
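Radioligand competition binding; the value is reported as a Ki.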

The next data set is filed under the species Homo sapiens. Kind of data set: Binding affinity to histone demethylase (unknown origin) assessed as change in melting temperature at 50 uM by Differential scanning fluorimetry relative to control. On the technique in general: DSF heats the sample and reads unfolding from a dye or from intrinsic fluorescence.

Calls of active or inactive are those of the source. The calls are words filed in the database; no cut-off is given here. A value given as a limit tells only on which side of the number the result lay.

Alpha-2C adrenergic receptor, sequence (P18825 whole entry): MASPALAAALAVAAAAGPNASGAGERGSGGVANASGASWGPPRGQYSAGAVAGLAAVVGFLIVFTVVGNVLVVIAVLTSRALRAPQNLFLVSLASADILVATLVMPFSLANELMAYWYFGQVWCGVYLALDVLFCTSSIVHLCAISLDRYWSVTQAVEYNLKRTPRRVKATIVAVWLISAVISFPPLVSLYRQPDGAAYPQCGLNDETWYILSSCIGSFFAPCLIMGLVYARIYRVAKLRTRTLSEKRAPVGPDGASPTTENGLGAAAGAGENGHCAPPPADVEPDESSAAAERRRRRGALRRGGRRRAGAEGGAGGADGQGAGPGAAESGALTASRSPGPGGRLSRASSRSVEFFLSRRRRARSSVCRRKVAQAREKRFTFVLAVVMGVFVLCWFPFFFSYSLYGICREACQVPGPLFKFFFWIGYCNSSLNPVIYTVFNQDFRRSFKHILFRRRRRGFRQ
PHD finger protein 20, sequence (Q9BVI0 whole entry): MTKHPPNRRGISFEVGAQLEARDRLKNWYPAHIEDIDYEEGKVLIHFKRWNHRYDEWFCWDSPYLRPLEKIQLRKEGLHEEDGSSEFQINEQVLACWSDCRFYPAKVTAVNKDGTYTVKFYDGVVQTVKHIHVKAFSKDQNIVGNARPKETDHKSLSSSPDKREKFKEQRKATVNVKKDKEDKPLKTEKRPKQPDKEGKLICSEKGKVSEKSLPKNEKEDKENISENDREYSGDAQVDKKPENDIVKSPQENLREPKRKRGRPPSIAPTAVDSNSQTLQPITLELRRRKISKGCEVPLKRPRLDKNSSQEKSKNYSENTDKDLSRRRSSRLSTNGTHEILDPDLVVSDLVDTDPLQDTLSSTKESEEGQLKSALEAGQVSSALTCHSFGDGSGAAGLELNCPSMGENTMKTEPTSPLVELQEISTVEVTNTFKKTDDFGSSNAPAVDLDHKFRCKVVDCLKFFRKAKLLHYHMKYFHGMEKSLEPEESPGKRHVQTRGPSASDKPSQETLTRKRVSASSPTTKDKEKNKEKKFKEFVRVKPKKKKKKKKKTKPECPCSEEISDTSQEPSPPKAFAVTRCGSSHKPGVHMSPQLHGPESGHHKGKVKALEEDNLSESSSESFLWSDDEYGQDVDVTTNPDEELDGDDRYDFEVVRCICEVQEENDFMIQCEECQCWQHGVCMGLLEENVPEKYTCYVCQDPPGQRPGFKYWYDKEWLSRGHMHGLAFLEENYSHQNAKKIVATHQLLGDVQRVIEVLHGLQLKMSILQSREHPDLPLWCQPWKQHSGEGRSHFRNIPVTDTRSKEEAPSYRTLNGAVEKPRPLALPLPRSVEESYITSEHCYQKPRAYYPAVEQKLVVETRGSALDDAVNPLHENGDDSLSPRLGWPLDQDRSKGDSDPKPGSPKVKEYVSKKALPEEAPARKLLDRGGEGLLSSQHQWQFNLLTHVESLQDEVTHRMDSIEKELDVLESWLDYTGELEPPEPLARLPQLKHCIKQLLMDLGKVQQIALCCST
Muscarinic acetylcholine receptor M2, sequence (P08172 whole entry): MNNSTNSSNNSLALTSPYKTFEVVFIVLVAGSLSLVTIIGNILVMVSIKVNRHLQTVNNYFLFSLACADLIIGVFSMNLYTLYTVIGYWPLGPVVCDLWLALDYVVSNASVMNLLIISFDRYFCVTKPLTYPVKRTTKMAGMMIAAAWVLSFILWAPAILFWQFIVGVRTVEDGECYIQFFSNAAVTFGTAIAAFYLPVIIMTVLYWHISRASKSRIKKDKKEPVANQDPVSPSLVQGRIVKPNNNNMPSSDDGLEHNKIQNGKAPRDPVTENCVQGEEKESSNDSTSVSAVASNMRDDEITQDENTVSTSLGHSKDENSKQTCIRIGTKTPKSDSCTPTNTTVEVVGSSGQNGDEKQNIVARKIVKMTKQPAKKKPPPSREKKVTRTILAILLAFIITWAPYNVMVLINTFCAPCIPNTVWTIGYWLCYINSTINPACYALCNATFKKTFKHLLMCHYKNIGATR
Muscarinic acetylcholine receptor M2 (Homo sapiens), sequence (P08172 whole entry, the tested form may be a part): as the sequence (P08172 whole entry) above
PHD finger protein 23, sequence (Q9BUL5 whole entry, the tested form may be a part): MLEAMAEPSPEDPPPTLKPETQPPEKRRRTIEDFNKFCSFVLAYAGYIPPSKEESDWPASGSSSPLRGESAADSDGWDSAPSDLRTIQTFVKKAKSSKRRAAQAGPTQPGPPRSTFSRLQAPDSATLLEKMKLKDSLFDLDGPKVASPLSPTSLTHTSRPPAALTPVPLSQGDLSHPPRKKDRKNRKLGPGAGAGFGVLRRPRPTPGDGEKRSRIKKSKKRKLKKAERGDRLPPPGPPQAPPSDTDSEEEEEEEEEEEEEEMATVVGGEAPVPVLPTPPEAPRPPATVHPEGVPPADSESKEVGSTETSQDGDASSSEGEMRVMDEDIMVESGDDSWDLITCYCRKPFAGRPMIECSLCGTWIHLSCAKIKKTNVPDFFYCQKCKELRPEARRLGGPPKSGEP

Broadly, the IC50 is the concentration that inhibits the measured activity by half. In general, Ki refers to the dissociation constant of the complex between target and ligand, obtained from inhibition or displacement. The low end stands for tighter binding, the high end for weaker binding. As usually defined, the inhibition is the relative decrease from the control value, in per cent. As a reminder, the Kd is the free concentration of one partner at which half of the binding sites on the other are occupied at equilibrium, for simple one-to-one binding. High values mean weaker binding, low ones tighter binding. Usually ΔTm stands for the change in melting temperature against a reference sample. On to `O=C(c1ccc(C(=O)N2CCC(N3CCCC3)CC2)c(Nc2ccccc2)c1)N1CCC(N2CCCC2)CC1`, for which the 50% inhibitory concentration (IC50) is 0.05 µM in data set [1]; 6 µM in data set [3]; more than 30 µM on PHD finger protein 23; more than 30 µM in [15]; 11 µM in data set [18]. The outcome in data set [2] was inactive. Besides, the figures for the T1/2 in data set [4], in [12] and in data set [19] were 3.6 s, 6.5 s and 23.8 s, respectively. The inhibition constant Ki in data set [5] is 4 µM; in data set [6], 4.3 µM; in [9], 0.4 µM; in data set [11] it was more than 10 µM; in [16] it was 0.86 µM; in data set [20], 0.097 µM. Moreover, the inhibition in data set [7] was 64%. The Kd at PHD finger protein 20 amounted to 5.6 µM; in data set [14], 28.9 µM; in [17] it was 1 µM. In data set [8], the Kb is 0.0245 µM. Besides, the Activity entry in data set [10] is “Non-Toxic”. Besides, the Diffusion coefficient in data set [13] is given as 0.297 um2/s. Also, in the data set filed under Homo sapiens, the ΔTm is less than 0.5 °C.
